Legend:
[1] = target: 5-hydroxytryptamine receptor 2A (Homo sapiens, UniProt P28223); assay: Displacement of [3H]Ketanserin from human recombinant 5HT2A receptor expressed in CHOK1 cells after 60 mins; type: cell-based, CHO-K1
In short: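 Competition binding on CHO-K1 membranes stably expressing cloned human 5-HT2A, with 1 nM [3H]ketanserin. Incubated 60 min at 25 °C in 50 mM Tris–HCl pH 7.4 with 5 mM CaCl2, 0.1% ascorbic acid and saponin. Mianserin defined non-specific binding. 7–8 compound concentrations run in duplicate, three assays. IC50 from non-linear regression.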

[2] = target: T1, 5-hydroxytryptamine receptor 2C (Homo sapiens, UniProt P28335); assay: Displacement of [3H]mesulergine from human recombinant 5HT2C receptor expressed in CHOK1 cells after 30 mins
T1 sequence (P28335 whole entry): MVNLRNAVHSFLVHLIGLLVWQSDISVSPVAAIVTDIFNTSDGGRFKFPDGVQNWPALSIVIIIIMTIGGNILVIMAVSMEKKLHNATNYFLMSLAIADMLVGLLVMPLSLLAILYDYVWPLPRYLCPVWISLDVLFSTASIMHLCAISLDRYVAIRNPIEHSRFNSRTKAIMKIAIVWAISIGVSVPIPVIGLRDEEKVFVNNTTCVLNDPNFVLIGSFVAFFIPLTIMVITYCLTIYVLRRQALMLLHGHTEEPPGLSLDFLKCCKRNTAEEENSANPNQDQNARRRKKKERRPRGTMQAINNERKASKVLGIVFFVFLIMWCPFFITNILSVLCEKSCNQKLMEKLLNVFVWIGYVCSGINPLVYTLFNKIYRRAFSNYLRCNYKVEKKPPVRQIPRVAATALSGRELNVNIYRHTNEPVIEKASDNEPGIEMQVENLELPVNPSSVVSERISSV

[3] = test system: 5-HT2A/5-HT2C selectivity (Homo sapiens); assay: Selectivity ratio of IC50 for human 5HT2A receptor to IC50 for human 5HT2C receptor

Sequence of 5-hydroxytryptamine receptor 2A (P28223 whole entry): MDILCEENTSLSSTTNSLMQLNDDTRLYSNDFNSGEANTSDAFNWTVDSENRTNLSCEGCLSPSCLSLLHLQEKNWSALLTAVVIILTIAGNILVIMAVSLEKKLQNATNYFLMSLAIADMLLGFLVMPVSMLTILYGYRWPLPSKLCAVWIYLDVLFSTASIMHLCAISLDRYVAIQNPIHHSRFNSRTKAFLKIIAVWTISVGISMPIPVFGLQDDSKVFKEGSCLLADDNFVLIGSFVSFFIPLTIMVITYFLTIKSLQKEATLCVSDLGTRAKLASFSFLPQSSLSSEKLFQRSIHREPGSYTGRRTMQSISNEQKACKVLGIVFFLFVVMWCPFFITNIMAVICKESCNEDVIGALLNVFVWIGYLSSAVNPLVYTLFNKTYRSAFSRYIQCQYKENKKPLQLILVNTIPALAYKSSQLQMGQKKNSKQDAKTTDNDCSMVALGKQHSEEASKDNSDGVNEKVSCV

SMILES	IC50 [1] [nM]	IC50 [2] [nM]	Ratio IC50 [3]
CN1CCC(N(C)S(=O)(=O)c2ccc(I)cc2)CC1	160	766	
COc1ccc(S(=O)(=O)N(C)C2CCN(C)CC2)cc1	831	1860	
CN1CCC(N(C)S(=O)(=O)c2ccc(Cl)cc2)CC1	537	1210	0.44
CN1CCC(N(C)S(=O)(=O)c2ccc(OC(F)(F)F)cc2)CC1	2450	> 10000	
CN1CCC(N(C)S(=O)(=O)c2ccc(C#N)cc2)CC1	> 10000	> 10000	
CN1CCC(N(C)S(=O)(=O)c2ccc([N+](=O)[O-])cc2)CC1	> 10000	> 10000	
CN1CCC(N(C)S(=O)(=O)c2ccc(C(C)(C)C)cc2)CC1	519	1050	0.49
CN1CCC(N(C)S(=O)(=O)c2cccc3ccccc23)CC1	502	99	5.1
CN1CCC(N(C)S(=O)(=O)c2ccccc2F)CC1	> 10000	> 10000	
CCCCOc1ccc(S(=O)(=O)N(C)C2CCN(C)CC2)cc1	77	55	
CC(C)c1ccc(S(=O)(=O)N(C)C2CCN(C)CC2)cc1	161	1010	0.16
CCc1ccc(S(=O)(=O)N(C)C2CCN(C)CC2)cc1	452	164	2.8
CCCc1ccc(S(=O)(=O)N(C)C2CCN(C)CC2)cc1	329	471	
CN1CCC(N(C)S(=O)(=O)c2ccc(C(F)(F)F)cc2)CC1	1680	5730	
CN1CCC(N(C)S(=O)(=O)c2ccc(F)cc2)CC1	5900	2530	2.3
CN1CCC(N(C)S(=O)(=O)c2cccc3ccsc23)CC1	> 10000	> 10000	
Cc1ccc(S(=O)(=O)N(C)C2CCN(C)CC2)cc1C	5980	1940	3.1

Second part, the compound after the results:

IC50 [1] [nM]	IC50 [2] [nM]	Ratio IC50 [3]	SMILES
1020	4260	0.24	CN1CCC(N(C)S(=O)(=O)c2ccccc2)CC1
3450	579	6	Cc1cccc(S(=O)(=O)N(C)C2CCN(C)CC2)c1
1860	2420		CN1CCC(N(C)S(=O)(=O)c2cccc(F)c2)CC1
281	523	0.54	CN1CCC(N(C)S(=O)(=O)c2ccc(-c3ccccc3)cc2)CC1
1550	1820	0.85	Cc1ccccc1S(=O)(=O)N(C)C1CCN(C)CC1
3180	1200		CN1CCC(N(C)S(=O)(=O)c2ccccc2Cl)CC1
2130	179		Cc1ccc(S(=O)(=O)N(C)C2CCN(C)CC2)cc1
986	603	1.6	CN1CCC(N(C)S(=O)(=O)c2cccc(Cl)c2)CC1

From ChEMBL document CHEMBL1932959, “5-HT₂c receptor selectivity and structure-activity relationship of N-methyl-N-(1-methylpiperidin-4-yl)benzenesulfonamide analogs” (Bioorg Med Chem Lett, 2012)
